High-throughput results: PubChem, several laboratories
Only some compounds are listed: those with a hit (about 2.8% of all), similar ones and a draw of the others.
PP1 inh = PP1-alpha (human) inhibition in PP5 counter-screen; actives 0.9% (n = 320,000); purified PP1alpha, OMFP fluorescence; P62136; inhibition, % at 6.7 µM;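 active = inhibition above the mean inhibition of all tested compounds plus 3 SD, computed separately for each screening campaign, cut at about 15% in these data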
Target sequence (P62136 whole entry, looked up): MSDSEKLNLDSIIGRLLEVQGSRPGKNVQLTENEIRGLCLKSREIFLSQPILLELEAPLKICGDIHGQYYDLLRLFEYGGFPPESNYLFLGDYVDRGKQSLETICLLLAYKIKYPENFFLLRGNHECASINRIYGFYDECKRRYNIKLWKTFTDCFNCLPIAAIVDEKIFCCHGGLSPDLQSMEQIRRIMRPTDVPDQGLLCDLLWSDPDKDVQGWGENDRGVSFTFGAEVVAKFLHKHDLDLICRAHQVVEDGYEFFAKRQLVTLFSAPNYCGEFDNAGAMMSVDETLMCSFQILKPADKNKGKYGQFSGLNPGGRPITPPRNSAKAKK
AI-2 QS mod = modulates the Vibrio harveyi AI-2 quorum sensing system. Vibrio harveyi JMH597 AI-2 luminescence/OD600 ratio, 9 h; hits give low values; strain lacks LuxN and CqsS sensors; 0 = neutral-control median. activity change, % at 7.5 µM. actives 0.4% (n = 300,000); in the data active = activity change below about -75%, passing the limit was not always enough;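 also: luminescence divided by OD600 gain over 9 h not by final OD600 alone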
pCIP destab = compounds decreasing mouse p/CIP protein stability. Q05BA5. F442A p/CIP-EGFP cells, EGFP fluorescence, 16 h. decrease of EGFP signal, % at 10 µM. actives 0.01% (n = 290,000);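 active = EGFP signal decrease of at least 30% at 10 µM or well 3 SD below plate mean, unless failing retest; inactive = the rest, including hits failing retest or dose response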
T cruzi repl = T. cruzi replication inhibition | actives 1.4% (n = 300,000) | T. cruzi beta-gal in NIH3T3, luminescence, 90 h | inhibition, % (test concentration not listed);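 active = mean inhibition across valid replicates above about 55%, limit read from the data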;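 also: signal also drops with host cell toxicity which is not excluded here; 0% = plate median of DMSO wells and 100% = zero luminescence signal; higher percent means less beta-gal luminescence so fewer parasites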
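Read-out: Parasite load inhibition, % | Test system: Mouse NIH/3T3 fibroblasts infected with β-gal-expressing T. cruzi Tulahuen C4 | Amount: 5,000 cells/well | Medium: DMEM, 2% fetal bovine serum | Signal: GalScreen β-gal luminescence, detergent lysis, 60 min | Timing: 3 h attach, ≥90 h co-culture | Also added: Tulahuen C4 trypomastigotes, 5000/well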
UBC13 polyUb = blocks human UBC13 polyubiquitin chain formation | P61088 | TR-FRET | inhibition, % at 20 µM | actives 0.47% (n = 330,000); in the data active = inhibition above about 45%, passing the limit was not always enough
Target sequence (P61088 whole entry, looked up): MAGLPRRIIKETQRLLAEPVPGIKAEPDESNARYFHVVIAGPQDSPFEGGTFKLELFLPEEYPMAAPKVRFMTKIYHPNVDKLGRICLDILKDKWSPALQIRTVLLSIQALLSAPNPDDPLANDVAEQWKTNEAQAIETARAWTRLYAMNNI
* = called active by the depositor.

Results for CCn1c(SCc2ccc(OC)c(F)c2)nc2ccccc2c1=O ?
PP1 inh: 0.8; AI-2 QS mod: 12.7; pCIP destab: 6.5; T cruzi repl: 20.4; UBC13 polyUb: -9.6

How did CC1(c2nnc(Cc3ccccc3)o2)CC(c2ccc(Br)cc2)=NO1 (stereo unspecified) do in these assays?
PP1 inh: 15.6*; AI-2 QS mod: 15.8; T cruzi repl: -15.6; UBC13 polyUb: 7.7

What do the screens show for `COc1ccc(Br)cc1/C=C/c1ccc2cccc(O)c2n1`?
PP1 inh: 14.6; AI-2 QS mod: 11.9; pCIP destab: 2.4; T cruzi repl: 44.3; UBC13 polyUb: -18.5

Results for COC(=O)c1ccc(/C=C2/SC(=S)N(CCCC(=O)Nc3ccc(O)cc3)C2=O)cc1 ?
PP1 inh: 15.7*; AI-2 QS mod: 10.0; pCIP destab: -20.0; T cruzi repl: 8.9; UBC13 polyUb: 3.5

What do the screens show for `O=C(CSc1nnc(COc2ccc(Cl)cc2)o1)Nc1ccc(N2CCOCC2)cc1`?
UBC13 polyUb: -1.5

What do the screens show for `Cc1c(CCOC(=O)c2cc([N+](=O)[O-])cc([N+](=O)[O-])c2)sc[n+]1CC(=O)c1ccccc1`?
PP1 inh: 2.7; AI-2 QS mod: 28.2; pCIP destab: 2.1; T cruzi repl: 69.4*; UBC13 polyUb: 14.8

How did CCN(CC)c1ccc(S(=O)(=O)Nc2cc(Cl)ccc2Cl)cc1NC(=S)NC(=O)C1CCCC1 do in these assays?
PP1 inh: 15.3*; AI-2 QS mod: 25.5; pCIP destab: -6.8; T cruzi repl: 17.5; UBC13 polyUb: 9.7

How did Cc1ccc(CN2CCC(Oc3cccc(C(=O)N(C)CCN(C)C)c3)CC2)cc1C do in these assays?
PP1 inh: -3.0; AI-2 QS mod: 22.1; pCIP destab: -3.4; T cruzi repl: 57.4*; UBC13 polyUb: -5.6

How did N#Cc1ccc(OCCOCCNC2CCCC2)cc1 do in these assays?
PP1 inh: -2.7; AI-2 QS mod: 26.6; pCIP destab: -12.3; T cruzi repl: 66.9*; UBC13 polyUb: 8.9

How did CCOc1ccc(N/C(C)=C/C(=O)c2ccc(C)o2)cc1 do in these assays?
PP1 inh: -5.6; AI-2 QS mod: 3.6; pCIP destab: 1.9; T cruzi repl: 60.2*; UBC13 polyUb: -11.9

How did O=C(Cn1cnc2c(nnn2Cc2ccc(F)cc2)c1=O)Nc1ccccc1 do in these assays?
PP1 inh: 1.9; AI-2 QS mod: -10.6; pCIP destab: -16.1; T cruzi repl: -15.7; UBC13 polyUb: 20.2

What do the screens show for `CC1CCN(C(=O)CSc2ccc(-c3ccccc3)nn2)CC1`?
PP1 inh: -6.3; AI-2 QS mod: 29.9; pCIP destab: -16.3; T cruzi repl: 9.0; UBC13 polyUb: -5.3

What do the screens show for `COc1ccc(OC)c(/C=N\NC(=O)c2ccc(-c3ccccc3)cc2)c1`?
AI-2 QS mod: -1.7; pCIP destab: -8.7; UBC13 polyUb: 6.5

Results for CC1CCCN(c2ccc(C(=O)NCc3ccc4c(c3)OCO4)cc2[N+](=O)[O-])C1 (stereo unspecified) ?
PP1 inh: 1.7; AI-2 QS mod: 17.1; pCIP destab: 2.6; T cruzi repl: 37.8; UBC13 polyUb: -2.0

How did COC(=O)Cn1c(=NC(=O)CCS(=O)(=O)c2ccccc2)sc2c(OC)ccc(OC)c21 do in these assays?
PP1 inh: -0.3; AI-2 QS mod: 4.6; pCIP destab: -1.7; T cruzi repl: -6.4; UBC13 polyUb: 30.8

What do the screens show for `O=C(Nc1cnn(Cc2c(Cl)cccc2Cl)c1)C(c1ccccc1)c1ccccc1`?
PP1 inh: 7.2; AI-2 QS mod: -26.6; pCIP destab: -2.8; T cruzi repl: 55.0*; UBC13 polyUb: -5.7

How did COc1cccc(CNc2ccc(C)c(Cl)c2)c1 do in these assays?
PP1 inh: 1.4; AI-2 QS mod: -11.6; pCIP destab: 2.5; T cruzi repl: 1.9; UBC13 polyUb: 8.6

How did Cc1nn(-c2ccc(F)cc2)c2nc(N)c(C#N)c(-c3ccc(O)c(O)c3)c12 do in these assays?
AI-2 QS mod: 66.4; pCIP destab: -6.9; T cruzi repl: 59.2*; UBC13 polyUb: 10.4

Results for CCc1nnc(NC(=O)CSc2nnc(C(C)NC(=O)c3ccccc3)n2C)s1 (stereo unspecified) ?
PP1 inh: -1.2; AI-2 QS mod: 23.1; pCIP destab: -1.7; T cruzi repl: -1.2; UBC13 polyUb: 0.5

Results for COc1ccc(N2CCN(C(=O)COC(=O)c3c(-c4ccccc4)noc3C)CC2)cc1 ?
PP1 inh: 3.9; UBC13 polyUb: -6.4

How did CC(=O)NC(c1ccco1)c1ccc2cccnc2c1O (stereo unspecified) do in these assays?
PP1 inh: 0.3; AI-2 QS mod: -19.6; pCIP destab: 6.6; T cruzi repl: 45.1; UBC13 polyUb: -15.0

How did COc1ccc(-c2cc(-c3ccccc3)c(C#N)c(SCC(=O)Nc3ncc(C)s3)n2)cc1 do in these assays?
PP1 inh: 3.9; AI-2 QS mod: 20.2; pCIP destab: -13.3; T cruzi repl: 56.2*; UBC13 polyUb: 0.0

How did O=C(CC1CC2CCC1C2)OCC(=O)c1c[nH]c2ccccc12 (stereo unspecified) do in these assays?
PP1 inh: 1.6; AI-2 QS mod: -83.9*; pCIP destab: -0.6; T cruzi repl: 4.3; UBC13 polyUb: 2.5

What do the screens show for `Cn1c(CNC(=O)c2ccc(Cl)cc2)nnc1SCC(=O)N1CCOCC1`?
PP1 inh: -5.8; AI-2 QS mod: 17.5; pCIP destab: -6.8; T cruzi repl: -6.2; UBC13 polyUb: -9.8

Results for c1ccc(C[C@H]2CNCCN2CC2CCCCC2)cc1 ?
PP1 inh: 1.5; AI-2 QS mod: 19.5; T cruzi repl: -8.2; UBC13 polyUb: 18.3

How did CC1CCN(S(=O)(=O)c2ccc(C(C)C)cc2)CC1 do in these assays?
PP1 inh: -0.9; AI-2 QS mod: -88.4*; pCIP destab: -3.3; T cruzi repl: 8.0; UBC13 polyUb: -5.0

What do the screens show for `CC(=O)C1=C(O)C(=O)N(c2ccc(O)cc2)C1c1ccc(Cl)cc1` (stereo unspecified)?
PP1 inh: 5.4; AI-2 QS mod: 14.9; pCIP destab: 4.6; T cruzi repl: -15.2; UBC13 polyUb: 5.1

What do the screens show for `CCN1CCN(c2ccc(S(=O)(=O)N3CCCCC3)cc2NC(=O)Cc2ccccc2)CC1`?
PP1 inh: -5.3; AI-2 QS mod: -2.1; T cruzi repl: 45.3; UBC13 polyUb: 2.2

How did O=C(NCc1ccco1)c1ccc([N+](=O)[O-])o1 do in these assays?
PP1 inh: 1.2; AI-2 QS mod: -165.0*; pCIP destab: 12.5; T cruzi repl: 73.0*; UBC13 polyUb: -11.4

What do the screens show for `COc1ccccc1NS(=O)(=O)c1ccc(C)c(C(=O)NCC2CCCO2)c1` (stereo unspecified)?
PP1 inh: -10.3; AI-2 QS mod: 16.0; pCIP destab: -5.7; T cruzi repl: -7.1; UBC13 polyUb: -3.7

What do the screens show for `O=C(NCc1cn(-c2ccccc2)nc1-c1ccccc1)c1cccc([N+](=O)[O-])c1`?
PP1 inh: 3.4; AI-2 QS mod: 17.7; pCIP destab: 11.1; T cruzi repl: inconclusive; UBC13 polyUb: -1.5

What do the screens show for `COc1ccc(C(=O)C[n+]2cn(C(F)F)c3ccccc32)c(F)c1`?
PP1 inh: -2.1; AI-2 QS mod: 9.8; pCIP destab: -8.1; T cruzi repl: -24.7; UBC13 polyUb: -2.9
